Data taken from ChEMBL document CHEMBL2390917, “Synthesis and biological evaluation of 2-(5-methyl-4-phenyl-2-oxopyrrolidin-1-yl)-acetamide stereoisomers as novel positive allosteric modulators of sigma-1 receptor” (Bioorg Med Chem, 2013).
Calls of active or inactive are those of the source. The calls are words filed in the database; no cut-off is given here.

Tests used:
Mus musculus [1] = test: Toxicity in ICR mouse assessed as effect on locomotor activity measured moved distance per 4 mins at 100 mg/kg, ip after 60 mins by open field test (reference value: 623 136 cm); type: organism-based; parameters: dose 100 mg/kg, route intraperitoneal; conditions: in vivo
[2] = biological target: Cannabinoid receptor 1 (Homo sapiens) (UniProt P21554); test: Binding affinity to human CB1 receptor at 10 uM by radioligand displacement assay relative to control
Mus musculus [3] = test: Toxicity in ICR mouse assessed as effect on locomotor activity measured moved distance per 4 mins at 10 mg/kg, ip after 180 mins by open field test (reference value: 436 125 cm); type: organism-based; parameters: dose 10 mg/kg, route intraperitoneal; conditions: in vivo
[4] = biological target: Delta-type opioid receptor (Homo sapiens) (UniProt P41143); test: Binding affinity to delta opioid receptor (unknown origin) at 10 uM by radioligand displacement assay relative to control
Mus musculus [5] = test: Antiamnesic activity in ICR mouse scopolamine-induced memory impairment model assessed as increase in retention latency at 5 mg/kg, ip administered 60 mins prior to scopolamine challenge measured after 40 mins by passive avoidance test relative to scopolamine-treated control; type: functional; conditions: route intraperitoneal
[6] = biological target: Mu-type opioid receptor (Homo sapiens) (UniProt P35372); test: Binding affinity to mu opioid receptor (unknown origin) at 10 uM by radioligand displacement assay relative to control
Mus musculus [7] = test: Toxicity in ICR mouse assessed as effect on locomotor activity measured moved distance per 4 mins at 1 mg/kg, ip after 30 mins by open field test (reference value: 1124 121 cm); type: organism-based; parameters: dose 1 mg/kg, route intraperitoneal; conditions: in vivo
Mus musculus [8] = test: Toxicity in ICR mouse assessed as effect on locomotor activity measured moved distance per 4 mins at 10 mg/kg, ip after 60 mins by open field test (reference value: 623 136 cm); type: organism-based; parameters: dose 10 mg/kg, route intraperitoneal; conditions: in vivo
Mus musculus [9] = test: Antiamnesic activity in ICR mouse scopolamine-induced memory impairment model assessed as increase in retention latency at 5 mg/kg, ip administered 60 mins prior to scopolamine challenge measured after 40 mins by passive avoidance test in presence of sigma-1 receptor anatagonist NE-100; type: functional, organism-based; parameters: dose 5 mg/kg
Homo sapiens [10] = species on record: Homo sapiens; test: Binding affinity to peripheral-type BZD receptor (unknown origin) at 10 uM by radioligand displacement assay relative to control
Mus musculus [11] = test: Toxicity in ICR mouse assessed as effect on locomotor activity measured moved distance per 4 mins at 100 mg/kg, ip after 30 mins by open field test (reference value: 1124 121 cm); type: organism-based; parameters: dose 100 mg/kg, route intraperitoneal; conditions: in vivo
Homo sapiens [12] = species on record: Homo sapiens; test: Binding affinity to GABA-gated chloride channel (unknown origin) at 10 uM by radioligand displacement assay relative to control
[13] = biological target: Neurotensin receptor type 1 (Homo sapiens) (UniProt P30989); test: Binding affinity to NTS1 receptor (unknown origin) at 10 uM by radioligand displacement assay relative to control
[14] = biological target: D(4) dopamine receptor (Homo sapiens) (UniProt P21917); test: Binding affinity to human dopamine D4.4 receptor at 10 uM by radioligand displacement assay relative to control
Mus musculus [15] = test: Toxicity in ICR mouse assessed as effect on locomotor activity measured moved distance per 4 mins at 1 mg/kg, ip after 120 mins by open field test (reference value: 578 126 cm); type: organism-based; parameters: dose 1 mg/kg, route intraperitoneal; conditions: in vivo
Mus musculus [16] = test: Cognitive enhancing effect in ICR mouse assessed as increase in retention latency at 1 mg/kg, ip administered 60 mins prior to testing measured after 24 hrs by passive avoidance test relative to control; type: functional; conditions: route intraperitoneal
Mus musculus [17] = test: Cognitive enhancing effect in ICR mouse assessed as increase in retention latency at 10 mg/kg, ip administered 60 mins prior to testing measured after 24 hrs by passive avoidance test relative to control; type: functional; conditions: route intraperitoneal
[18] = biological target: Histamine H1 receptor (Homo sapiens) (UniProt P35367); test: Binding affinity to human histamine H1 receptor at 10 uM by radioligand displacement assay relative to control
[19] = biological target: Sigma non-opioid intracellular receptor 1 (Rattus norvegicus) (UniProt Q9R0C9); test: Positive allosteric modulation of Wistar rat sigma 1 receptor assessed as potentiation of PB-28 effect on electrically-stimulated vas deferens contraction at 10 uM preincubated for 10 mins followed by PB-28 addition
Mus musculus [20] = test: Toxicity in ICR mouse assessed as effect on locomotor activity measured moved distance per 4 mins at 100 mg/kg, ip after 180 mins by open field test (reference value: 436 125 cm); type: organism-based; parameters: dose 100 mg/kg, route intraperitoneal; conditions: in vivo
[21] = biological target: Adrenergic receptor alpha-1 (Homo sapiens) (UniProt P35348+P25100+P35368); test: Binding affinity to human adrenergic alpha1 receptor at 10 uM by radioligand displacement assay relative to control
Homo sapiens [22] = species on record: Homo sapiens; test: Binding affinity to P2Y receptor (unknown origin) at 10 uM by radioligand displacement assay relative to control
[23] = biological target: Alpha-2A adrenergic receptor (Homo sapiens) (UniProt P08913); test: Binding affinity to adrenergic alpha2 receptor (unknown origin) at 10 uM by radioligand displacement assay relative to control
Homo sapiens [24] = species on record: Homo sapiens; test: Binding affinity to bombesin receptor (unknown origin) at 10 uM by radioligand displacement assay relative to control
[25] = biological target: Melanocortin receptor 4 (Homo sapiens) (UniProt P32245); test: Binding affinity to human MC4 receptor at 10 uM by radioligand displacement assay relative to control
Mus musculus [26] = test: Toxicity in ICR mouse assessed as effect on locomotor activity measured moved distance per 4 mins at 100 mg/kg, ip after 240 mins by open field test (reference value: 398 70 cm); type: organism-based; parameters: dose 100 mg/kg, route intraperitoneal; conditions: in vivo
[27] = biological target: Sigma non-opioid intracellular receptor 1 (Rattus norvegicus) (UniProt Q9R0C9); test: Positive allosteric modulation of Wistar rat sigma 1 receptor assessed as potentiation of PRE-084 effect on electrically-stimulated vas deferens contraction at 10 uM preincubated for 10 mins followed by PRE-084 addition
Outline: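 Isolated rat vas deferens, proximal ~15 mm segments, in K-H buffer at 32 °C gassed […], with 1.0 g passive tension and a 60 min adaptation. Field-stimulated at 0.1 Hz, 1 ms, 50 V. Cumulative PRE-084 (1–100 µM) was given, then washout and a 30 min rest. Test compound 10 µM was added for 10 min before cumulative PRE-084. Response is % increase over baseline amplitude; n=6, mean ± SEM, paired t-test.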

[28] = biological target: Adenosine receptor A1 (Homo sapiens) (UniProt P30542); test: Binding affinity to human adenosine A1 receptor at 10 uM by radioligand displacement assay relative to control
[29] = biological target: Nociceptin receptor (Homo sapiens) (UniProt P41146); test: Binding affinity to ORL1 receptor (unknown origin) at 10 uM by radioligand displacement assay relative to control
Mus musculus [30] = test: Toxicity in ICR mouse assessed as effect on locomotor activity measured moved distance per 4 mins at 10 mg/kg, ip after 120 mins by open field test (reference value: 578 126 cm); type: organism-based; parameters: dose 10 mg/kg, route intraperitoneal; conditions: in vivo
Homo sapiens [31] = species on record: Homo sapiens; test: Binding affinity to sodium channel site 2 (unknown origin) at 10 uM by radioligand displacement assay relative to control
[32] = biological target: Gastrin/cholecystokinin type B receptor (Homo sapiens) (UniProt P32239); test: Binding affinity to human CCK2 receptor at 10 uM by radioligand displacement assay relative to control
Mus musculus [33] = test: Toxicity in ip dosed ICR mouse assessed as effect on motor coordination measured within 120 secs by rotarod test; type: organism-based; conditions: in vivo, 2 min

Chain of Sigma non-opioid intracellular receptor 1 (Rattus norvegicus) (Q9R0C9 whole entry): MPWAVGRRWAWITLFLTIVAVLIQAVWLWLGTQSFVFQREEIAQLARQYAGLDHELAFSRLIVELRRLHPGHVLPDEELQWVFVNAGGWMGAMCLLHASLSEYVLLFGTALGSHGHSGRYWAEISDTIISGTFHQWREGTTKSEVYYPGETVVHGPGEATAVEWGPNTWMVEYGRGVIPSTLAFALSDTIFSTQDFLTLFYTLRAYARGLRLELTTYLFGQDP
Chain of Histamine H1 receptor (Homo sapiens) (P35367 whole entry): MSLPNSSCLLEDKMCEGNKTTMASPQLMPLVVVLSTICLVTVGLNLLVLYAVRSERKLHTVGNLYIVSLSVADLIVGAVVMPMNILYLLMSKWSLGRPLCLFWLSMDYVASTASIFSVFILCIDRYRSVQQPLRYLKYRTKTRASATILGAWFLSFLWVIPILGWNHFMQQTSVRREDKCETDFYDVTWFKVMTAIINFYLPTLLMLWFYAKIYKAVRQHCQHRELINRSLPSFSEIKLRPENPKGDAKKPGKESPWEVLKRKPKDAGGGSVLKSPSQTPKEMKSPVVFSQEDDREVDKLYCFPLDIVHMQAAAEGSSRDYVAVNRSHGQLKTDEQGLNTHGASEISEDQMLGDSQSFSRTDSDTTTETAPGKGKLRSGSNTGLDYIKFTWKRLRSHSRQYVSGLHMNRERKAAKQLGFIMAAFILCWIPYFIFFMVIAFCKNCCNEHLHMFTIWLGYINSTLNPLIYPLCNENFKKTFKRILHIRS
Chain of Gastrin/cholecystokinin type B receptor (Homo sapiens) (P32239 whole entry): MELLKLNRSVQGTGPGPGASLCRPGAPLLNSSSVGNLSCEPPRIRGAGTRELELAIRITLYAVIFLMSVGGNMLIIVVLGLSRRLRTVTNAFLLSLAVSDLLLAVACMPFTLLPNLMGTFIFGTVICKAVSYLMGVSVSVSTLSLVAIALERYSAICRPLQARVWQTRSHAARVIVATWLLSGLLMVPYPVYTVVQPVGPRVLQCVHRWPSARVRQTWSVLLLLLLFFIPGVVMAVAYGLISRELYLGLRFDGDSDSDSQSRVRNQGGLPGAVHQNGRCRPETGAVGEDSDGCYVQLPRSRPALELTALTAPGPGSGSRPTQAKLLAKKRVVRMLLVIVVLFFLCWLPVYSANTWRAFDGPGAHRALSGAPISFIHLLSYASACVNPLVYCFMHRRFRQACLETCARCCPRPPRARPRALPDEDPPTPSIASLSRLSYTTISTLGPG
Chain of Cannabinoid receptor 1 (Homo sapiens) (P21554 whole entry): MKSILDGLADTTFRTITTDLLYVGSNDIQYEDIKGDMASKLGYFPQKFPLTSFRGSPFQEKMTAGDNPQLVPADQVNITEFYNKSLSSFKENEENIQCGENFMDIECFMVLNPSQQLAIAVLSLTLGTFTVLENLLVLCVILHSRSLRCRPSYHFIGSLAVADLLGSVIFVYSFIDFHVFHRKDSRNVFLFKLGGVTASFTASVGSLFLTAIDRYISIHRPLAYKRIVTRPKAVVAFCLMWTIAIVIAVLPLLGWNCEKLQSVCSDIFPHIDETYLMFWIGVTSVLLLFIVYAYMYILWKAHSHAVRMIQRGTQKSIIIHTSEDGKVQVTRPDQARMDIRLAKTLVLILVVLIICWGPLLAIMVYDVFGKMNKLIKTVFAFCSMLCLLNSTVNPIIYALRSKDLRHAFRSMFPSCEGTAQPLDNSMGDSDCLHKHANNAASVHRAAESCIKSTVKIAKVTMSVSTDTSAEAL
Chain of Alpha-2A adrenergic receptor (Homo sapiens) (P08913 whole entry): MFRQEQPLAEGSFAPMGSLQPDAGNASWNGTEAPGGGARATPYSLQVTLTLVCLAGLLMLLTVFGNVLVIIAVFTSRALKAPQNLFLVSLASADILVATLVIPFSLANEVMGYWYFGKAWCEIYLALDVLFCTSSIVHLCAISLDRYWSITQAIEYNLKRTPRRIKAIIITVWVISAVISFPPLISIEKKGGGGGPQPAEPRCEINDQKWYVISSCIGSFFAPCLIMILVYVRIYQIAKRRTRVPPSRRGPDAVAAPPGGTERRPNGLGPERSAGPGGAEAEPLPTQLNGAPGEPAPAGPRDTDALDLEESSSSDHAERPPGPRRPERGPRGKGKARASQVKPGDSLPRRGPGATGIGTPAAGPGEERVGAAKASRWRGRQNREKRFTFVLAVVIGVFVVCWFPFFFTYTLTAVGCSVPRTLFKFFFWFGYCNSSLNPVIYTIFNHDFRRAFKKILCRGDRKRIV
Chain of Mu-type opioid receptor (Homo sapiens) (P35372 whole entry): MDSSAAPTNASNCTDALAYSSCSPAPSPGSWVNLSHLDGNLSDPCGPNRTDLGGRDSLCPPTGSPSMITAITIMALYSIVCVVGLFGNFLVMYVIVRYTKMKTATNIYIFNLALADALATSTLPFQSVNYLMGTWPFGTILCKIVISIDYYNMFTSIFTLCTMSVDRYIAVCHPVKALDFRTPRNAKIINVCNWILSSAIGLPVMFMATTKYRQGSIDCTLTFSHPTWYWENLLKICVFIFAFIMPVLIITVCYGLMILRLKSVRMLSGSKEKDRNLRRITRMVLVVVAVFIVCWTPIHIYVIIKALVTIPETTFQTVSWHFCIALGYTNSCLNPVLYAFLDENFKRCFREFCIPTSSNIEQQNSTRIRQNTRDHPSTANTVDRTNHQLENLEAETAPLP
Chain of Delta-type opioid receptor (Homo sapiens) (P41143 whole entry): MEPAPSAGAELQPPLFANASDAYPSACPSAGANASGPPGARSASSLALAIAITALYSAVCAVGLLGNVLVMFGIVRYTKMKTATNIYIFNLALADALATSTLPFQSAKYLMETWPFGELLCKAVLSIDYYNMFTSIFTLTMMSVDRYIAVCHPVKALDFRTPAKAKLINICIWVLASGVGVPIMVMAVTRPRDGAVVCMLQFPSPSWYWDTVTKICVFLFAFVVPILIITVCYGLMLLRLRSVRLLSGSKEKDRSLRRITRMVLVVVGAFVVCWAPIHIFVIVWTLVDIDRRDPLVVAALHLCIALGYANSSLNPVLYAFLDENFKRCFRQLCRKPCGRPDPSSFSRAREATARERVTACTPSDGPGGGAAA
Chain of Neurotensin receptor type 1 (Homo sapiens) (P30989 whole entry): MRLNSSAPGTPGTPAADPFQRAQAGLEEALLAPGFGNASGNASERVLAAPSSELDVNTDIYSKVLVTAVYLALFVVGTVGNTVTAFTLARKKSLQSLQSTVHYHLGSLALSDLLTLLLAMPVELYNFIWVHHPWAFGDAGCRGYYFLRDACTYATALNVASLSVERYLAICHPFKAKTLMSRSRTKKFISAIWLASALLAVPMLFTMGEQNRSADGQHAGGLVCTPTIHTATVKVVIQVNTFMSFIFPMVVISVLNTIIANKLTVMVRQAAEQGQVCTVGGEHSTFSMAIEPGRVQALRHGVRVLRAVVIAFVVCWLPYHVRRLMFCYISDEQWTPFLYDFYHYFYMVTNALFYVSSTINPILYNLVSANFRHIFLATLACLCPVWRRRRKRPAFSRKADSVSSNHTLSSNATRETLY
Chain of Melanocortin receptor 4 (Homo sapiens) (P32245 whole entry): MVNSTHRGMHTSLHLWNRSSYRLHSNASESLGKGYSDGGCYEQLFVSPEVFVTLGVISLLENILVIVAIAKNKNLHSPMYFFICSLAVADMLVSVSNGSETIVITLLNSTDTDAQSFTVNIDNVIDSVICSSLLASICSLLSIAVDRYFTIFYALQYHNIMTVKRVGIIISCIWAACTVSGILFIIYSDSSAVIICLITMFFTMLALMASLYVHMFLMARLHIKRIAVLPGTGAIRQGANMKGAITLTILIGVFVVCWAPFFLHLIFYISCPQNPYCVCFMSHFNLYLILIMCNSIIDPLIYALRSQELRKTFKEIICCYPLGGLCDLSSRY
Chain of D(4) dopamine receptor (Homo sapiens) (P21917 whole entry): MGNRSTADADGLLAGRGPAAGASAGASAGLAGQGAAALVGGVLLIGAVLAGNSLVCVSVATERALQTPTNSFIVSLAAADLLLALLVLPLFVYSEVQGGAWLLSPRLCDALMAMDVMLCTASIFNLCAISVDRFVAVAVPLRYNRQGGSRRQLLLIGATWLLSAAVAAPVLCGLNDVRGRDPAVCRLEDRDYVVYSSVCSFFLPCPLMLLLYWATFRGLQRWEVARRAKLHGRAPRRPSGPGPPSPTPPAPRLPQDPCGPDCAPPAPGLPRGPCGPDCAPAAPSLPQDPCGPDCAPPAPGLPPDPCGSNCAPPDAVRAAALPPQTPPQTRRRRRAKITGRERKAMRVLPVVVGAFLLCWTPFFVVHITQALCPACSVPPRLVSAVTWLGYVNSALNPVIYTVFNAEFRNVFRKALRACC
Chain of Adenosine receptor A1 (Homo sapiens) (P30542 whole entry): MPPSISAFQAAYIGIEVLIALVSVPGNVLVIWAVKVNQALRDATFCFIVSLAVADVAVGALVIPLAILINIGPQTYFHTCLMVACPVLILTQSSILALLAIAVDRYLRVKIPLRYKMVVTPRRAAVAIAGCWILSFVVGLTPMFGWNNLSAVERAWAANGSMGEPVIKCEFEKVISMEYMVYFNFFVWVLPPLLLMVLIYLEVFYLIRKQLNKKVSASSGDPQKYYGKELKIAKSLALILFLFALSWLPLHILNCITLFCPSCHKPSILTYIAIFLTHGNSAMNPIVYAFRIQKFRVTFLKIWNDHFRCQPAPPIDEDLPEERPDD
Chain of Nociceptin receptor (Homo sapiens) (P41146 whole entry): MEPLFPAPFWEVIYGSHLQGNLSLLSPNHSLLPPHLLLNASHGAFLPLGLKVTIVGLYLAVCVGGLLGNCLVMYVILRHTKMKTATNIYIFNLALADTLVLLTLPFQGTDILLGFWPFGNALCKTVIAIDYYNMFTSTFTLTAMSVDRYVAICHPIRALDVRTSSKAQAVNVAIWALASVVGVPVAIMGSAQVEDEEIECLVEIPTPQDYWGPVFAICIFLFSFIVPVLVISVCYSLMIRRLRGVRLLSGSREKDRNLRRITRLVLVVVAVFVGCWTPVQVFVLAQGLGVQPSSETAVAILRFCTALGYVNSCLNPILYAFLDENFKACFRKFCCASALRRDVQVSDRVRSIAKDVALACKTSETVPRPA

C[C@H]1[C@@H](c2ccccc2)CC(=O)N1CC(N)=O
Activity (Mus musculus [1]): 648 cm | inhibition [2]: -3% | Activity (Mus musculus [3]): 406 cm | inhibition [4]: -4% | Activity (Mus musculus [5]): 237% | inhibition [6]: -7% | Activity (Mus musculus [7]): 1402 cm | Activity (Mus musculus [8]): 640 cm | Activity (Mus musculus [9]): inactive | inhibition (Homo sapiens [10]): 3% | Activity (Mus musculus [11]): 1076 cm | inhibition (Homo sapiens [12]): -3% | inhibition [13]: -3% | inhibition [14]: -3% | Activity (Mus musculus [15]): 688 cm | Activity (Mus musculus [16]): 194% | Activity (Mus musculus [17]): 211% | inhibition [18]: -7% | Activity [19]: inactive | Activity (Mus musculus [20]): 450 cm | inhibition [21]: -5% | inhibition (Homo sapiens [22]): -4% | inhibition [23]: -4% | inhibition (Homo sapiens [24]): -5% | inhibition [25]: 4% | Activity (Mus musculus [26]): 458 cm | Activity [27]: Active | inhibition [28]: 2% | inhibition [29]: 4% | Activity (Mus musculus [30]): 472 cm | inhibition (Homo sapiens [31]): 5% | inhibition [32]: 8% | ED50 (Mus musculus [33]): 453 mg/kg
